pIC50: −log10 of the molar value. Square brackets hold non-standard residues; d marks the D form. Peptide text beside a SMILES is read from it. Lys(Me3) = C[N+](C)(C)CCCC[C@H](N)C(=O)O
Tests used:
[1] = Toxicity in sheep erythrocyte assessed as hemolysis; assay type: cell-based, Ovis aries; conditions: sheep erythrocytes
How it was run: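 Washed sheep erythrocytes at 2 107 cells/mL in Hank's medium were exposed to peptide for 4 h at 37 °C, then spun (5 min, 4 °C). Hemoglobin in the supernatant was read at 550 nm. HC50 is the peptide concentration releasing 50% of the hemoglobin freed by 0.1% Triton X-100.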

Leishmania donovani [2] = test: Antileishmanial activity against Leishmania donovani MHOM/SD/001S-2D promastigotes after 72 hrs by MTT assay; assay type: functional, organism-based
How it was run: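 L. donovani promastigotes (strain MHOM/SD/00/1S-2D) are harvested at late exponential phase and washed in Hank's + 20 mM D-glucose, pH 7.2. They are treated with peptide at 2 × 10^7 parasites/mL for 4 h at 26 °C. A 20 μL aliquot then goes into complete medium for 72 h at 26 °C to let survivors proliferate. LC50 is 50% inhibition of proliferation. Triplicates, repeated at least twice.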

Leishmania donovani [3] = test: Antileishmanial activity against Leishmania donovani MHOM/SD/001S-2D promastigotes after 4 hrs by MTT assay
Acinetobacter baumannii = test: Antimicrobial activity against Acinetobacter baumannii ATCC 19606 ATCC 19606 by turbidimetry; assay type: functional
[4] = Selectivity index, ratio of IC50 for sheep erythrocyte to LC50 for Leishmania pifanoi MHOM/VE/60/LTrod amastigotes
How it was run: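 SI = HC50/LC50. HC50 comes from sheep erythrocytes (2 × 10^7 cells/mL in Hank's, 4 h, 37 °C, hemoglobin at 550 nm, 0.1% Triton X-100 as full lysis). For LC50, L. pifanoi axenic amastigotes at 2 × 10^7/mL in Hank's + 20 mM glucose get peptide for 4 h at 32 °C. An aliquot is then regrown in complete medium for 96 h at 32 °C.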

Leishmania pifanoi [5] = test: Antileishmanial activity against Leishmania pifonoi MHOM/VE/60/LTrod amastigotes after 4 hrs by MTT assay
Staphylococcus aureus = test: Antimicrobial activity against Staphylococcus aureus CECT 240 by turbidimetry; assay type: functional
[6] = Selectivity index, ratio of HC50 for sheep erythrocyte to MIC50 for Staphylococcus aureus CECT 240; assay type: functional
[7] = Selectivity index, ratio of IC50 for sheep erythrocyte to LC50 for Leishmania donovani MHOM/SD/001S-2D promastigotes
How it was run: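 SI = HC50/LC50. For HC50, washed sheep erythrocytes at 2 × 10^7 cells/mL in Hank's are exposed to peptide for 4 h at 37 °C. Hemoglobin in the supernatant is read at 550 nm; 0.1% Triton X-100 gives full lysis, and HC50 is 50% release.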

[8] = Selectivity index, ratio of HC50 for sheep erythrocyte to MIC50 for Acinetobacter baumannii ATCC 19606 ATCC 19606; assay type: functional
Leishmania pifanoi [9] = test: Antileishmanial activity against Leishmania pifonoi MHOM/VE/60/LTrod promastigotes after 72 hrs by MTT assay; assay type: functional, organism-based

Molecule	HC50 [1] [µM]	LC50 (Leishmania donovani [2]) [µM]	pIC50 (Leishmania donovani [3])	MIC50 (Acinetobacter baumannii) [µM]	Selectivity Index [4]	pIC50 (Leishmania pifanoi [5])	MIC50 (Staphylococcus aureus) [µM]	Selectivity Index [6]	Selectivity Index [7]	Selectivity Index [8]	LC50 (Leishmania pifanoi [9]) [µM]
CC[C@H](C)[C@H](NC(=O)[C@H](CCCC[N+](C)(C)C)NC(=O)[C@H](CCCCN)NC(=O)[C@H](Cc1ccccc1)NC(=O)[C@H](CC(C)C)NC(=O)[C@H](CCCCN)NC(=O)[C@H](Cc1c[nH]c2ccccc12)NC(=O)[C@@H](N)CCCCN)C(=O)NCC(=O)N[C@@H](C)C(=O)N[C@H](C(=O)N[C@@H](CC(C)C)C(=O)N[C@@H](CCCCN)C(=O)N[C@H](C(=O)N[C@@H](CC(C)C)C(N)=O)C(C)C)C(C)C.[Cl-] (H-KWKLFK[Lys(Me3)]IGAVLKVL-NH2)	164	2.3	5.43	1.9	13.5	4.94	7.2	22.8	71.3	86.3	12.1
H-KWKLFKKIGAVLKVL-NH2	40.2	1.5	5.74	1.1	8.9	5.37	2.9	13.8	26.8	36.5	4.5
CC[C@H](C)[C@H](NC(=O)[C@H](CCCCN)NC(=O)[C@H](CCCCN)NC(=O)[C@H](Cc1ccccc1)NC(=O)[C@H](CC(C)C)NC(=O)[C@H](CCCC[N+](C)(C)C)NC(=O)[C@H](Cc1c[nH]c2ccccc12)NC(=O)[C@@H](N)CCCCN)C(=O)NCC(=O)N[C@@H](C)C(=O)N[C@H](C(=O)N[C@@H](CC(C)C)C(=O)N[C@@H](CCCCN)C(=O)N[C@H](C(=O)N[C@@H](CC(C)C)C(N)=O)C(C)C)C(C)C.[Cl-] (H-KW[Lys(Me3)]LFKKIGAVLKVL-NH2)	85.6	3.1	5.48	1.7	10.4	5.03	2.4	35.7	27.6	50.3	8.2
CC[C@H](C)[C@H](NC(=O)[C@H](CCCCN)NC(=O)[C@H](CCCCN)NC(=O)[C@H](Cc1ccccc1)NC(=O)[C@H](CC(C)C)NC(=O)[C@H](CCCCN)NC(=O)[C@H](Cc1c[nH]c2ccccc12)NC(=O)[C@@H](N)CCCCN)C(=O)NCC(=O)N[C@@H](C)C(=O)N[C@H](C(=O)N[C@@H](CC(C)C)C(=O)N[C@@H](CCCC[N+](C)(C)C)C(=O)N[C@H](C(=O)N[C@@H](CC(C)C)C(N)=O)C(C)C)C(C)C.[Cl-] (H-KWKLFKKIGAVL[Lys(Me3)]VL-NH2)	157	2.5	5.46	2.1	13.5	5.00	4.4	35.8	63	74.9	11.6
CC[C@H](C)[C@H](NC(=O)[C@H](CCCCN)NC(=O)[C@H](CCCC[N+](C)(C)C)NC(=O)[C@H](Cc1ccccc1)NC(=O)[C@H](CC(C)C)NC(=O)[C@H](CCCCN)NC(=O)[C@H](Cc1c[nH]c2ccccc12)NC(=O)[C@@H](N)CCCCN)C(=O)NCC(=O)N[C@@H](C)C(=O)N[C@H](C(=O)N[C@@H](CC(C)C)C(=O)N[C@@H](CCCCN)C(=O)N[C@H](C(=O)N[C@@H](CC(C)C)C(N)=O)C(C)C)C(C)C.[Cl-] (H-KWKLF[Lys(Me3)]KIGAVLKVL-NH2)	158	1.7	5.43	1.4	9.6	4.87	4.6	34.3	92.7	112.2	16.3
CC[C@H](C)[C@H](NC(=O)[C@H](CCCCN)NC(=O)[C@H](CCCCN)NC(=O)[C@H](Cc1ccccc1)NC(=O)[C@H](CC(C)C)NC(=O)[C@H](CCCCN)NC(=O)[C@H](Cc1c[nH]c2ccccc12)NC(=O)[C@@H](N)CCCC[N+](C)(C)C)C(=O)NCC(=O)N[C@@H](C)C(=O)N[C@H](C(=O)N[C@@H](CC(C)C)C(=O)N[C@@H](CCCCN)C(=O)N[C@H](C(=O)N[C@@H](CC(C)C)C(N)=O)C(C)C)C(C)C.[Cl-] (H-[Lys(Me3)]WKLFKKIGAVLKVL-NH2)	77.2	2.8	5.41	1.3	12	5.22	3.4	22.7	27.6	59.4	6.4
CC[C@H](C)[C@H](NC(=O)[C@H](CCCCN)NC(=O)[C@H](CCCC[N+](C)(C)C)NC(=O)[C@H](Cc1ccccc1)NC(=O)[C@H](CC(C)C)NC(=O)[C@H](CCCC[N+](C)(C)C)NC(=O)[C@H](Cc1c[nH]c2ccccc12)NC(=O)[C@@H](N)CCCCN)C(=O)NCC(=O)N[C@@H](C)C(=O)N[C@H](C(=O)N[C@@H](CC(C)C)C(=O)N[C@@H](CCCCN)C(=O)N[C@H](C(=O)N[C@@H](CC(C)C)C(N)=O)C(C)C)C(C)C.[Cl-].[Cl-] (H-KW[Lys(Me3)]LF[Lys(Me3)]KIGAVLKVL-NH2)	117	6.7	5.29	2	7.1	5.13	6.2	18.9	17.4	58.6	16.5
CC[C@H](C)[C@H](NC(=O)[C@H](CCCC[N+](C)(C)C)NC(=O)[C@H](CCCC[N+](C)(C)C)NC(=O)[C@H](Cc1ccccc1)NC(=O)[C@H](CC(C)C)NC(=O)[C@H](CCCCN)NC(=O)[C@H](Cc1c[nH]c2ccccc12)NC(=O)[C@@H](N)CCCCN)C(=O)NCC(=O)N[C@@H](C)C(=O)N[C@H](C(=O)N[C@@H](CC(C)C)C(=O)N[C@@H](CCCCN)C(=O)N[C@H](C(=O)N[C@@H](CC(C)C)C(N)=O)C(C)C)C(C)C.[Cl-].[Cl-] (H-KWKLF[Lys(Me3)][Lys(Me3)]IGAVLKVL-NH2)	134	5.3	5.21	2.6	4.9	5.04	10.7	12.5	25.3	51.5	27
CC[C@H](C)[C@H](NC(=O)[C@H](CCCC[N+](C)(C)C)NC(=O)[C@H](CCCC[N+](C)(C)C)NC(=O)[C@H](Cc1ccccc1)NC(=O)[C@H](CC(C)C)NC(=O)[C@H](CCCC[N+](C)(C)C)NC(=O)[C@H](Cc1c[nH]c2ccccc12)NC(=O)[C@@H](N)CCCC[N+](C)(C)C)C(=O)NCC(=O)N[C@@H](C)C(=O)N[C@H](C(=O)N[C@@H](CC(C)C)C(=O)N[C@@H](CCCC[N+](C)(C)C)C(=O)N[C@H](C(=O)N[C@@H](CC(C)C)C(N)=O)C(C)C)C(C)C (H-[Lys(Me3)]W[Lys(Me3)]LF[Lys(Me3)][Lys(Me3)]IGAVL[Lys(Me3)]VL-NH2)	> 200	> 50	< 4.30	> 30	–	< 4.30	> 30	–	–	–	> 50
CC[C@H](C)[C@H](NC(=O)[C@H](CCCCN)NC(=O)[C@H](CCCCN)NC(=O)[C@H](Cc1ccccc1)NC(=O)[C@H](CC(C)C)NC(=O)[C@H](CCCC[N+](C)(C)C)NC(=O)[C@H](Cc1c[nH]c2ccccc12)NC(=O)[C@@H](N)CCCC[N+](C)(C)C)C(=O)NCC(=O)N[C@@H](C)C(=O)N[C@H](C(=O)N[C@@H](CC(C)C)C(=O)N[C@@H](CCCCN)C(=O)N[C@H](C(=O)N[C@@H](CC(C)C)C(N)=O)C(C)C)C(C)C.[Cl-].[Cl-] (H-[Lys(Me3)]W[Lys(Me3)]LFKKIGAVLKVL-NH2)	105	15.5	4.89	3.5	4.2	4.79	8	13.1	6.7	30	24.8

Source: ChEMBL document CHEMBL1212840, “Lysine N(epsilon)-trimethylation, a tool for improving the selectivity of antimicrobial peptides” (J Med Chem, 2010)
